{"data": "Published values of several laboratories", "HTR7": "5-hydroxytryptamine receptor 7 (HTR7, Homo sapiens, UniProt P34969)", "Neuronal acetylcholine receptor subunit alpha-4/beta-2": "Neuronal acetylcholine receptor subunit alpha-4/beta-2 (Mus musculus, UniProt O70174+Q9ERK7)", "Long-chain-fatty-acid--AMP ligase FadD28": "Long-chain-fatty-acid--AMP ligase FadD28 (Mycobacterium tuberculosis, UniProt P9WQ59)", "note": "Compare with care: the assays were run in different laboratories."}
{"SMILES": "CN(C)CCc1c[nH]c2ccccc12", "target": "HTR7", "assay": "ligand displacement, radioligand", "endpoint": "Ki", "value": "210 nM"}
{"SMILES": "CC[C@@H](CO)NC(=O)[C@@H]1C=C2c3cccc4c3c(cn4C)C[C@H]2N(C)C1", "target": "HTR7", "assay": "ligand displacement, radioligand", "setting": "cell membranes", "endpoint": "Ki", "value": "32 nM"}
{"SMILES": "N#Cc1ccc(C(=O)NOCc2ccc(C(F)(F)F)cc2)cc1", "target": "NAD-dependent protein deacylase sirtuin-6 (SIRT6, Homo sapiens, UniProt Q8N6T7)", "assay": "enzyme activity, inhibitor, fluorescence", "endpoint": "IC50", "value": "14900 nM"}
{"SMILES": "FC(F)(F)c1cccc(N2CCNCC2)c1", "target": "HTR7", "assay": "ligand displacement, radioligand", "setting": "cell membranes", "endpoint": "Ki", "value": "1620 nM"}
{"SMILES": "CNC(C)C/C=C/c1cncc(C#Cc2ccccc2)c1 (stereo not drawn)", "target": "Neuronal acetylcholine receptor subunit alpha-4/beta-2", "assay": "ligand displacement, radioligand", "setting": "cell membranes", "endpoint": "Ki", "value": "134 nM"}
{"SMILES": "CCCCCCCCCCCCCC(=O)NS(=O)(=O)OC[C@H]1O[C@@H](n2cnc3c(N)nc(C#CCOCCOCCOCCNC(=O)c4ccc(C(=O)O)c(-c5c6ccc(=[N+](C)C)cc-6oc6cc(N(C)C)ccc56)c4)nc32)[C@H](O)[C@@H]1O", "target": "Long-chain-fatty-acid--AMP ligase FadD28", "assay": "binding, FP", "endpoint": "Kd", "value": "245 nM"}
{"SMILES": "CCCCCCCCCCCC(=O)NS(=O)(=O)OC[C@H]1O[C@@H](n2cnc3c(N)ncnc32)[C@H](O)[C@@H]1O", "target": "Long-chain-fatty-acid--AMP ligase FadD28", "assay": "enzyme activity, inhibitor", "endpoint": "Ki", "value": "6000 nM"}
{"SMILES": "CCCCCCCCCCCCCC(=O)NS(=O)(=O)OC[C@H]1O[C@@H](n2cnc3c(N)ncnc32)[C@H](O)[C@@H]1O", "target": "Long-chain-fatty-acid--AMP ligase FadD28", "assay": "binding, ITC", "endpoint": "Kd", "value": "365 nM"}
{"SMILES": "CN1[C@@H]2CC[C@H]1C=C(c1cncc(Br)c1)C2", "target": "Neuronal acetylcholine receptor subunit alpha-4/beta-2", "assay": "ligand displacement, radioligand", "setting": "cell membranes", "endpoint": "Ki", "value": "2.31 nM"}
